Test results from ChEMBL document CHEMBL1156295, “In vitro and in vivo photocytotoxicity of boron dipyrromethene derivatives for photodynamic therapy” (J Med Chem, 2010).

Assays:
Assay type in all cases: functional, cell-based
[1] = tested on: HL-60; assay: Phototoxicity against human HL60 cells irradiated with 4.1 J/cm^2 broad spectrum light treated 2 hrs before irradiation measured after 24 hrs by MTT assay; settings: HL-60, light or radiation study
Method in brief: (§1)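 HL60 at 15000 cells/well; HSC-2 and HK1 at 3000 cells/well, adhered overnight; phenol-red-free medium with 10% FBS. Compound tested at 0.001–100.0 μM from DMSO stock; controls 0.01% DMSO. After 2 h, irradiated with broad-spectrum light at 6.8 mW/cm2, or dark. After 24 h, MTT 4 h at 37 °C, formazan in DMSO, A570. Three determinations, mean ± SD.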

[2] = tested on: HL-60; assay: Cytotoxicity against human HL60 cells after 24 hrs by MTT assay; settings: HL-60, 24 h; method in brief: as §1
[3] = tested on: HSC-2; assay: Phototoxicity against human HSC2 cells irradiated with 4.1 J/cm^2 broad spectrum light treated 2 hrs before irradiation measured after 24 hrs by MTT assay; settings: HSC-2, light or radiation study; method in brief: as §1
[4] = tested on: HSC-2; assay: Cytotoxicity against human HSC2 cells after 24 hrs by MTT assay; settings: HSC-2, 24 h; method in brief: as §1
[5] = Phototoxicity against human HK1 cells irradiated with 4.1 J/cm^2 broad spectrum light treated 2 hrs before irradiation measured after 24 hrs by MTT assay; settings: HK-1, light or radiation study; method in brief: as §1
[6] = Cytotoxicity against human HK1 cells after 24 hrs by MTT assay; settings: HK-1, 24 h; method in brief: as §1

| Compound | IC50 [1] | IC50 [2] | IC50 [3] | IC50 [4] | IC50 [5] | IC50 [6] |
| --- | --- | --- | --- | --- | --- | --- |
| CC1=C(I)C(C)=[N+]2C1=Cc1c(C)c(I)c(C)n1[B-]2(F)F | 0.062 µM | > 100 µM | 0.64 µM | > 100 µM | 0.57 µM | > 100 µM |
| CC1=C(I)C(C)=[N+]2C1=C(c1ccc(I)cc1)c1c(C)c(I)c(C)n1[B-]2(F)F | 0.42 µM | 10 µM | 0.5 µM | 10 µM | 0.69 µM | 95.5 µM |
| COC(=O)C1=CCCC1C1=C(C)C2=Cc3c(C)c(C4CCC=C4C(=O)OC)c(C)n3[B-](F)(F)[N+]2=C1C (configuration not stated) | 3.8 µM | > 100 µM | – | – | 4.8 µM | > 100 µM |
| CCCCOC(=O)/C=C/C1=C(C)C2=Cc3c(C)c(/C=C/C(=O)OCCCC)c(C)n3[B-](F)(F)[N+]2=C1C | 57.7 µM | > 100 µM | 37.7 µM | > 100 µM | > 100 µM | > 100 µM |
| CC1=CC(C)=[N+]2C1=C(c1ccc(I)cc1)c1c(C)cc(C)n1[B-]2(F)F | 2.7 µM | > 100 µM | 5.1 µM | > 100 µM | 5.7 µM | > 100 µM |
| CC1=C(S(=O)(=O)O)C(C)=[N+]2C1=C(c1ccc(I)cc1)c1c(C)c(S(=O)(=O)O)c(C)n1[B-]2(F)F | 54.3 µM | > 100 µM | 59.4 µM | > 100 µM | 59 µM | > 100 µM |
| CC1=C(C=O)C(C)=[N+]2C1=Cc1c(C)cc(C)n1[B-]2(F)F | > 100 µM | > 100 µM | > 100 µM | > 100 µM | > 100 µM | > 100 µM |
| CC1=C(/C=C/C(=O)O)C(C)=[N+]2C1=Cc1c(C)cc(C)n1[B-]2(F)F | > 100 µM | > 100 µM | > 100 µM | > 100 µM | > 100 µM | > 100 µM |
| CC1=C(/C=C/S(=O)(=O)O)C(C)=[N+]2C1=Cc1c(C)cc(C)n1[B-]2(F)F | > 100 µM | > 100 µM | > 100 µM | > 100 µM | > 100 µM | > 100 µM |
| CC1=CC(C)=[N+]2C1=Cc1c(C)cc(C)n1[B-]2(F)F | 4.4 µM | > 100 µM | 8.7 µM | > 100 µM | 6.2 µM | 76.8 µM |
| COC(=O)C1=CCCCC1C1=C(C)C2=Cc3c(C)cc(C)n3[B-](F)(F)[N+]2=C1C (configuration not stated) | 4.9 µM | > 100 µM | 4.1 µM | > 100 µM | 5 µM | > 100 µM |
| COC(=O)/C=C/C1=C(C)C2=Cc3c(C)cc(C)n3[B-](F)(F)[N+]2=C1C | 4.8 µM | > 100 µM | 5.4 µM | > 100 µM | 5.3 µM | > 100 µM |
| COC(=O)/C=C/C1=C(C)C2=Cc3c(C)c(/C=C/C(=O)OC)c(C)n3[B-](F)(F)[N+]2=C1C | 5.2 µM | > 100 µM | 11.1 µM | > 100 µM | 8.5 µM | > 100 µM |
| CCCCOC(=O)/C=C/C1=C(C)C2=Cc3c(C)cc(C)n3[B-](F)(F)[N+]2=C1C | 0.49 µM | > 100 µM | 0.6 µM | > 100 µM | 1.1 µM | 99.6 µM |
